ChEMBL document CHEMBL3865839, “Short Route to the Total Synthesis of Natural Muricadienin and Investigation of Its Cytotoxic Properties” (J Nat Prod, 2016)
Calls of active or inactive are those of the source. The rule behind the calls is not given here.

How the values were obtained:
[1] = Cytotoxicity against HEK293 cells assessed as reduction in cell viability after 24 hrs by MTT assay; assay type: functional, cell-based; settings: Homo sapiens, HEK293, 24 h
In short: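 HEK293 (HPA Culture Collections) monolayers in DMEM with 10% FBS and 1% penicillin–streptomycin, 37 °C, humidified 5% CO2. Compound dissolved in DMSO, then diluted in culture medium. Antiproliferative read-out by MTT tetrazolium reduction to formazan. Etoposide run as positive control. IC50 determined.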

[2] = target: T1, DNA topoisomerase 1 (Homo sapiens) (UniProt P11387); assay: Inhibition of human Top1 using pHOT as substrate assessed as suppression of relaxation of DNA supercoil at >50 uM after 30 mins by ethidium bromide-based agarose gel electrophoresis
T1 sequence (whole entry): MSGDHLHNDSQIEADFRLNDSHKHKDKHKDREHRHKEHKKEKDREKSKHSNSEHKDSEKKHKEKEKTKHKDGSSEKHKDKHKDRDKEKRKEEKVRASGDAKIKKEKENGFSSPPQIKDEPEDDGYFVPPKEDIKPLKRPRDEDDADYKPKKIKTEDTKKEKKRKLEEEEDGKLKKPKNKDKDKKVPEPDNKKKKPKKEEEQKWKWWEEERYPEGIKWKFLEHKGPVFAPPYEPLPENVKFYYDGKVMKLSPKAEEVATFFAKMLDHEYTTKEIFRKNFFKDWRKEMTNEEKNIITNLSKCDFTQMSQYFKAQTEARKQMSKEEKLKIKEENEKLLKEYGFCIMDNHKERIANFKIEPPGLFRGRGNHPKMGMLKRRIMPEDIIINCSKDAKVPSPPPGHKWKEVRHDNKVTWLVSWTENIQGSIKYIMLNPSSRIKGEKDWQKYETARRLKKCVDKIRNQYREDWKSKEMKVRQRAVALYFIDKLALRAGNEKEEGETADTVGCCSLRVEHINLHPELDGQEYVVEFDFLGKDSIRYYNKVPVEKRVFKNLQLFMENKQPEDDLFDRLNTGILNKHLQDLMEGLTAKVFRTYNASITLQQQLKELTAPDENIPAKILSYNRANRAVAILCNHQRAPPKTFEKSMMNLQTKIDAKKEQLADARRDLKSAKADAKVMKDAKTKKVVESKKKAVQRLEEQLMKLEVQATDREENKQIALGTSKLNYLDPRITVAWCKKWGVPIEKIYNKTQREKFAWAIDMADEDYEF

[3] = target: DNA topoisomerase 2-alpha (Homo sapiens) (UniProt P11388); assay: Inhibition of human Top2alpha using pHOT as substrate assessed as suppression of relaxation of DNA supercoil at >1 uM after 30 mins administered prior to enzyme addition by ethidium bromide-based agarose gel electrophoresis
HEK293 [4] = assay: Induction of apoptosis in HEK293 cells assessed as early apoptotic cells at 0.19 uM after 24 hrs by Annexin V/propidium iodide-dual staining based FACS analysis (reference value: 2.04%); assay type: functional, Homo sapiens
HEK293 [5] = assay: Induction of apoptosis in HEK293 cells assessed as necrotic cells at 0.19 uM after 24 hrs by Annexin V/propidium iodide-dual staining based FACS analysis (reference value: 3.35%); assay type: functional, Homo sapiens
HEK293 [6] = assay: Induction of apoptosis in HEK293 cells assessed as viable cells at 0.1 uM after 24 hrs by Annexin V/propidium iodide-dual staining based FACS analysis (reference value: 90.31%); assay type: functional; settings: Homo sapiens, HEK293, 24 h; read-out: Activity
HEK293 [7] = assay: Induction of apoptosis in HEK293 cells assessed as viable cells at 0.19 uM after 24 hrs by Annexin V/propidium iodide-dual staining based FACS analysis (reference value: 90.31%); assay type: functional; settings: Homo sapiens, HEK293, 24 h; read-out: Activity
HEK293 [8] = assay: Induction of apoptosis in HEK293 cells assessed as late apoptotic cells at 0.19 uM after 24 hrs by Annexin V/propidium iodide-dual staining based FACS analysis (reference value: 4.30%); assay type: functional, Homo sapiens
HEK293 [9] = assay: Induction of apoptosis in HEK293 cells assessed as necrotic cells at 0.48 uM after 24 hrs by Annexin V/propidium iodide-dual staining based FACS analysis (reference value: 3.35%); assay type: functional, Homo sapiens
HEK293 [10] = assay: Induction of apoptosis in HEK293 cells assessed as viable cells at 0.48 uM after 24 hrs by Annexin V/propidium iodide-dual staining based FACS analysis (reference value: 90.31%); assay type: functional; settings: Homo sapiens, HEK293, 24 h; read-out: Activity
HEK293 [11] = assay: Induction of apoptosis in HEK293 cells assessed as late apoptotic cells at 0.48 uM after 24 hrs by Annexin V/propidium iodide-dual staining based FACS analysis (reference value: 4.30%); assay type: functional, Homo sapiens
HEK293 [12] = assay: Induction of apoptosis in HEK293 cells after 24 hrs by Annexin V/propidium iodide-dual staining based FACS analysis; assay type: functional, cell-based; settings: Homo sapiens
HEK293 [13] = assay: Induction of apoptosis in HEK293 cells assessed as late apoptotic cells at 0.1 uM after 24 hrs by Annexin V/propidium iodide-dual staining based FACS analysis (reference value: 4.30%); assay type: functional, Homo sapiens
HEK293 [14] = assay: Induction of apoptosis in HEK293 cells assessed as early apoptotic cells at 0.48 uM after 24 hrs by Annexin V/propidium iodide-dual staining based FACS analysis (reference value: 2.04%); assay type: functional, Homo sapiens
HEK293 [15] = assay: Induction of apoptosis in HEK293 cells assessed as necrotic cells at 0.1 uM after 24 hrs by Annexin V/propidium iodide-dual staining based FACS analysis (reference value: 3.35%); assay type: functional, Homo sapiens
HEK293 [16] = assay: Induction of apoptosis in HEK293 cells assessed as early apoptotic cells at 0.1 uM after 24 hrs by Annexin V/propidium iodide-dual staining based FACS analysis (reference value: 2.04%); assay type: functional, Homo sapiens

Sequence of DNA topoisomerase 2-alpha (Homo sapiens) (P11388 whole entry): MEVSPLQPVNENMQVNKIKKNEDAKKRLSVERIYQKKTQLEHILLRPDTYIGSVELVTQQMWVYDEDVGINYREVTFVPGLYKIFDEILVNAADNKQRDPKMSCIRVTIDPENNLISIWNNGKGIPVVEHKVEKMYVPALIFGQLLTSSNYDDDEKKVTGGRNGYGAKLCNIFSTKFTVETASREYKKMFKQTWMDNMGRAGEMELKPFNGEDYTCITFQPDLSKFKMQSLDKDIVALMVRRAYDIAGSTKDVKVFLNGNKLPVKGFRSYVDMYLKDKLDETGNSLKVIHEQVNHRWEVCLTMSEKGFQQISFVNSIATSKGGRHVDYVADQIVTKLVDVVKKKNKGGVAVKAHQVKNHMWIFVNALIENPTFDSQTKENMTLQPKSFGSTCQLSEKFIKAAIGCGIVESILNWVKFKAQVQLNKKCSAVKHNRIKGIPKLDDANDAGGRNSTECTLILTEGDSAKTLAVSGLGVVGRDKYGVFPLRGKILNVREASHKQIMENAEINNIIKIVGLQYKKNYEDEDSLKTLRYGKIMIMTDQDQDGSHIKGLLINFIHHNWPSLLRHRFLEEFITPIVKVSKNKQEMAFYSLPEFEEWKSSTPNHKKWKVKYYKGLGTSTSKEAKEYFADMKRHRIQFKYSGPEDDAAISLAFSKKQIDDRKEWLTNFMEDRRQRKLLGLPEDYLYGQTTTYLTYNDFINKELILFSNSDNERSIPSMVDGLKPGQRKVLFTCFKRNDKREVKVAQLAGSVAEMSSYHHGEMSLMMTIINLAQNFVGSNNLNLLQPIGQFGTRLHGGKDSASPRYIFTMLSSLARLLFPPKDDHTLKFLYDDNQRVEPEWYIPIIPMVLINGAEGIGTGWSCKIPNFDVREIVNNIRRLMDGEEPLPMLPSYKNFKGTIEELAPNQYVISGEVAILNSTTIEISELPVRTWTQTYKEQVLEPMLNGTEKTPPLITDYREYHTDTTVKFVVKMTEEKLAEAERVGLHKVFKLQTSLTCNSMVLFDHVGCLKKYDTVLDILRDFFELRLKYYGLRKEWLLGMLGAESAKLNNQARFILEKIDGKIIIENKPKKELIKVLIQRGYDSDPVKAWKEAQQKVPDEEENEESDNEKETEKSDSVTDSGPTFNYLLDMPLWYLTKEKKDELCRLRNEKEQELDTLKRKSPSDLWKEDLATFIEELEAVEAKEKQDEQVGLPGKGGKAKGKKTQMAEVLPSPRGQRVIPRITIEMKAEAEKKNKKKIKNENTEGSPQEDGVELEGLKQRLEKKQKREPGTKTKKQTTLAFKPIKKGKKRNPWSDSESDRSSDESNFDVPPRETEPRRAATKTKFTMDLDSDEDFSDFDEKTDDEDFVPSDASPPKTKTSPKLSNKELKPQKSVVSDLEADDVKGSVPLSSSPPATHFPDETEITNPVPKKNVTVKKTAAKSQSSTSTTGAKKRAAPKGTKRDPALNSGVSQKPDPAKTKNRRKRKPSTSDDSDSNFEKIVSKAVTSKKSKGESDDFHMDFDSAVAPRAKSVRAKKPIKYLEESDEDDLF

Compound	IC50 [1] [nM]	inhibition [2]	inhibition [3]	Activity (HEK293 [4]) [%]	Activity (HEK293 [5]) [%]	viability at 0.1 µM (HEK293 [6]) [%]	viability at 0.19 µM (HEK293 [7]) [%]	Activity (HEK293 [8]) [%]	Activity (HEK293 [9]) [%]	viability at 0.48 µM (HEK293 [10]) [%]	Activity (HEK293 [11]) [%]	Activity (HEK293 [12])	Activity (HEK293 [13]) [%]	Activity (HEK293 [14]) [%]	Activity (HEK293 [15]) [%]	Activity (HEK293 [16]) [%]
COc1cc([C@@H]2c3cc4c(cc3[C@@H](O[C@@H]3O[C@@H]5CO[C@@H](C)O[C@H]5[C@H](O)[C@H]3O)[C@H]3COC(=O)[C@H]23)OCO4)cc(OC)c1O [ETOPOSIDE]	600	–	–	–	–	–	–	–	–	–	–	–	–	–	–	–
CCCCCCCCCCCC/C=C\CC/C=C\CCCCCCCCCCCCC1=C[C@H](C)OC1=O	390	Active	Active	10.49	6.7	82.3	67.5	15.3	7.91	48.6	27.32	Dose-dependent effect	8.09	16.14	4.3	5.31
